ChEMBL document CHEMBL1817578, “2-({6-[(3R)-3-amino-3-methylpiperidine-1-yl]-1,3-dimethyl-2,4-dioxo-1,2,3,4-tetrahydro-5H-pyrrolo[3,2-d]pyrimidine-5-yl}methyl)-4-fluorobenzonitrile (DSR-12727): a potent, orally active dipeptidyl peptidase IV inhibitor without mechanism-based inactivation of CYP3A” (Bioorg Med Chem, 2011)

Experiments:
Dipeptidyl peptidase 2 = Dipeptidyl peptidase 2 (Homo sapiens, UniProt Q9UHL4); experiment: Inhibition of DPP2
Dipeptidyl peptidase 9 = Dipeptidyl peptidase 9 (Homo sapiens, UniProt Q86TI2); experiment: Inhibition of DPP9
Dipeptidyl peptidase 9, sequence (Q86TI2 whole entry): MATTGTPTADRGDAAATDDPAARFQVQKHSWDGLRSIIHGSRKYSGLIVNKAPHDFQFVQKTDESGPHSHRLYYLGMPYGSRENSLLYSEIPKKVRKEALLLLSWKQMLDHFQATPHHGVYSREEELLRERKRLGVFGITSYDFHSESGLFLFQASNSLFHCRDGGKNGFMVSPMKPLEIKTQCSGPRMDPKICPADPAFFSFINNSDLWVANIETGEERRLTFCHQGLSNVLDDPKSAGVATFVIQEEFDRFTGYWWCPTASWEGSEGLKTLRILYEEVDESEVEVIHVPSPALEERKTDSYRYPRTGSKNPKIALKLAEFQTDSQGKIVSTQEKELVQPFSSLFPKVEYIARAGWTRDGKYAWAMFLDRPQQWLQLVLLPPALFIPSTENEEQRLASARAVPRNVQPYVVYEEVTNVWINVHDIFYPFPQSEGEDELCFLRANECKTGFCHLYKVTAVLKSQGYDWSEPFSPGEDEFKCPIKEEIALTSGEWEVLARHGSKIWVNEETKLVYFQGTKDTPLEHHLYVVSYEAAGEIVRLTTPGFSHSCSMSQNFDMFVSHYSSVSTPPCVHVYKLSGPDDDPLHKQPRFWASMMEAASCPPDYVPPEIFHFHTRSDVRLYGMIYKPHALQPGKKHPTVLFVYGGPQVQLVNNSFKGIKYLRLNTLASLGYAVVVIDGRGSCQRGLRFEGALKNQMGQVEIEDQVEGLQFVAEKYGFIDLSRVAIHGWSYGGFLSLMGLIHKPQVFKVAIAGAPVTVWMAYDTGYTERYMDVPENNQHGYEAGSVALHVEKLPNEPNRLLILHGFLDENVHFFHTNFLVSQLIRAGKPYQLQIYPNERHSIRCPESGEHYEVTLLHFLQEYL

Prolyl endopeptidase = target: T1, Prolyl endopeptidase (Homo sapiens, UniProt P48147); experiment: Inhibition of prolyl oligopeptidase
T1 sequence (P48147 whole entry): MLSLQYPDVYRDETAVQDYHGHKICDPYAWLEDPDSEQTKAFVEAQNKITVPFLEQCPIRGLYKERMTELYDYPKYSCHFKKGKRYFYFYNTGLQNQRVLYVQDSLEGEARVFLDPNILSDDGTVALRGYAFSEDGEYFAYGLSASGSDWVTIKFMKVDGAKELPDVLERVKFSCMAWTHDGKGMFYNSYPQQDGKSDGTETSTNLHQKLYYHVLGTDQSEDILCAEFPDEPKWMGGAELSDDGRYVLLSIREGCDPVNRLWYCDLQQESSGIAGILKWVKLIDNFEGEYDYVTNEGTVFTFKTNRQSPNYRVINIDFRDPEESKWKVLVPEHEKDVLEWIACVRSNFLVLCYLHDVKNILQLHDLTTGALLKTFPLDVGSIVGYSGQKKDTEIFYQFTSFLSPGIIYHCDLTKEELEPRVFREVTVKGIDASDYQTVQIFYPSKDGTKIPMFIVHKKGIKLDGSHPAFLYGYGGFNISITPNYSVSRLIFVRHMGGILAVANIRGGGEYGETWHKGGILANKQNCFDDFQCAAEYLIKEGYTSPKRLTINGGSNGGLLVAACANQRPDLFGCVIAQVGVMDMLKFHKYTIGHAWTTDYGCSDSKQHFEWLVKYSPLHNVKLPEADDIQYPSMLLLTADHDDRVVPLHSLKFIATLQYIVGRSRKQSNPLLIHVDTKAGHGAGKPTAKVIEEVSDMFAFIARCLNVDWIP

Prolyl endopeptidase FAP = target: T2, Prolyl endopeptidase FAP (Homo sapiens, UniProt Q12884); experiment: Inhibition of FAPalpha
T2 sequence (Q12884 whole entry): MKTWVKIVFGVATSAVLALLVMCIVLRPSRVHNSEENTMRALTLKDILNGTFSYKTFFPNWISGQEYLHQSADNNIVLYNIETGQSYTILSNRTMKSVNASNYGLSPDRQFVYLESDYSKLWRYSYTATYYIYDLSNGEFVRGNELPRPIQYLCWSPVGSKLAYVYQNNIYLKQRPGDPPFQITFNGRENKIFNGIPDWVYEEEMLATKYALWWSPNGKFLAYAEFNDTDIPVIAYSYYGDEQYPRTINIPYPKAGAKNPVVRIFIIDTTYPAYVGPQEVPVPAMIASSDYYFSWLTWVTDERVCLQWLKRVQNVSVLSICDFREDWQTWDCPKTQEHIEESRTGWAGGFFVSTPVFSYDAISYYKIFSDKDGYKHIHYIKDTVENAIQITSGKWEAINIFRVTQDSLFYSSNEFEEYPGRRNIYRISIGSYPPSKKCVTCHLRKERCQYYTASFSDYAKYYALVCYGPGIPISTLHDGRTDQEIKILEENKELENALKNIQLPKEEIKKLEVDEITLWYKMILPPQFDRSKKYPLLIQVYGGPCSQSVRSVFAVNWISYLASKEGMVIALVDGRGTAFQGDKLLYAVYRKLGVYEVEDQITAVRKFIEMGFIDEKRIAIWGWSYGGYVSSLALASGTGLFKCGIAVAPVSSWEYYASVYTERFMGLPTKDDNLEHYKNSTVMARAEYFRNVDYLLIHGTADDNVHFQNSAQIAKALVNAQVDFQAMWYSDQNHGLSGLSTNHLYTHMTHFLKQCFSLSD

Cytochrome P450 2A6 = target: T3, Cytochrome P450 2A6 (Homo sapiens, UniProt P11509); experiment: Inhibition of CYP2A6; type: ADME
T3 sequence (P11509 whole entry): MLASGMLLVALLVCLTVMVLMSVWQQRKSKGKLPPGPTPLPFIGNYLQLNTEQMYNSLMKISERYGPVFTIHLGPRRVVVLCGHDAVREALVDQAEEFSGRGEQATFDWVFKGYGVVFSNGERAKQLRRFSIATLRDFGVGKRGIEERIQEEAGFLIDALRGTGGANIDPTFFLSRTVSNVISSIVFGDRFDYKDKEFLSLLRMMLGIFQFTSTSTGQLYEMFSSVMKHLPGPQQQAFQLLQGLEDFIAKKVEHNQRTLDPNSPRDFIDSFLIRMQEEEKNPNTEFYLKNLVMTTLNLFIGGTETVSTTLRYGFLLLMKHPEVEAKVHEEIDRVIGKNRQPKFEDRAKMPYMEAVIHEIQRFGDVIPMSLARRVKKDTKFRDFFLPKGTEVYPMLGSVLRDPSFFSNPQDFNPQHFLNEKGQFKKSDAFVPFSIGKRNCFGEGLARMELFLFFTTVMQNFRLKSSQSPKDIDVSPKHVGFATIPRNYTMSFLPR

Cytochrome P450 3A4 = Cytochrome P450 3A4 (Homo sapiens, UniProt P08684); experiment: Inhibition of CYP3A4; type: ADME
Cytochrome P450 3A4, sequence (P08684 whole entry): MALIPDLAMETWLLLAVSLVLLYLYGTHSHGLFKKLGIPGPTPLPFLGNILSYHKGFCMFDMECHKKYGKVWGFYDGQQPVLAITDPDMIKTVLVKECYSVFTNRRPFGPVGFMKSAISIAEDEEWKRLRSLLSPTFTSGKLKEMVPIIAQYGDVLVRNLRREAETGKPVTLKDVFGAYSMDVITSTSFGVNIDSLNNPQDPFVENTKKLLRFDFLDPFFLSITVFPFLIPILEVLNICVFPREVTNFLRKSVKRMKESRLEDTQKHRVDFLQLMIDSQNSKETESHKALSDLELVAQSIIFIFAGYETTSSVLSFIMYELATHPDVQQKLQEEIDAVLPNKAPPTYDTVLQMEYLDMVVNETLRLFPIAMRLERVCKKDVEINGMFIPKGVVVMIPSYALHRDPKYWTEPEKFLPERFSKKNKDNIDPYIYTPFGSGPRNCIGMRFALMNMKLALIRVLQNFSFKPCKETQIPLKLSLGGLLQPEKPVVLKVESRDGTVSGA

Cytochrome P450 2D6 = Cytochrome P450 2D6 (Homo sapiens, UniProt P10635); experiment: Inhibition of CYP2D6; type: ADME
Cytochrome P450 2D6, sequence (P10635 whole entry): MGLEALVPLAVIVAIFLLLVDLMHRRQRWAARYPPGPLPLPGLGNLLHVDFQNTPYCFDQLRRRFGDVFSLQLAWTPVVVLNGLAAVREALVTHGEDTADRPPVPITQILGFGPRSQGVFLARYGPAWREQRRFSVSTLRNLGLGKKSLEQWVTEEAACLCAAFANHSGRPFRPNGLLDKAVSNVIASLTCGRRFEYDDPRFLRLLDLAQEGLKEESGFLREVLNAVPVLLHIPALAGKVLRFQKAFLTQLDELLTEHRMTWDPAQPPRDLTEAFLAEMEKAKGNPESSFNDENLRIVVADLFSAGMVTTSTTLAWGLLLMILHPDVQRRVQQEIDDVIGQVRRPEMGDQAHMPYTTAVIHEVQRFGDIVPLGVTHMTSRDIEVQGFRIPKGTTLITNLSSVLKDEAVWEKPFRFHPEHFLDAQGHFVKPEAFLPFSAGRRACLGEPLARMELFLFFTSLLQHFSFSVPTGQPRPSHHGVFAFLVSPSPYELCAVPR

[1] = Clearance in rat at 1 mg/kg, iv; type: ADME, organism-based; set-up: dose 1 mg/kg, route intravenous; details: in vivo
[2] = Volume of distribution at steady state in rat at 1 mg/kg, iv; type: ADME, organism-based; set-up: dose 1 mg/kg, route intravenous; details: in vivo, read-out: Vdss
[3] = Cmax in rat at 3 mg/kg, po; type: ADME, organism-based; set-up: dose 3 mg/kg, route oral; details: in vivo
[4] = Half life in rat at 3 mg/kg, po; type: ADME, organism-based; set-up: dose 3 mg/kg, route oral; details: in vivo
[5] = Oral bioavailability in rat at 3 mg/kg; type: ADME, organism-based; details: in vivo
[6] = Half life in dog at 1 mg/kg, iv; type: ADME, organism-based, Canis lupus familiaris; set-up: dose 1 mg/kg, route intravenous; details: in vivo
[7] = Cmax in dog at 3 mg/kg, po; type: ADME, organism-based, Canis lupus familiaris; set-up: dose 3 mg/kg, route oral; details: in vivo
[8] = Half life in dog at 3 mg/kg, po; type: ADME, organism-based, Canis lupus familiaris; set-up: dose 3 mg/kg, route oral; details: in vivo
[9] = Oral bioavailability in dog at 3 mg/kg, po; type: ADME, organism-based, Canis lupus familiaris; details: in vivo
[10] = Clearance in monkey at 1 mg/kg, iv; type: ADME, organism-based, Macaca mulatta; set-up: dose 1 mg/kg, route intravenous; details: rhesus monkey, in vivo
[11] = Volume of distribution at steady state in monkey at 1 mg/kg, iv; type: ADME, organism-based, Macaca mulatta; set-up: dose 1 mg/kg, route intravenous; details: rhesus monkey, in vivo, read-out: Vdss
[12] = Half life in monkey at 1 mg/kg, iv; type: ADME, organism-based, Macaca mulatta; set-up: dose 1 mg/kg, route intravenous; details: rhesus monkey, in vivo
[13] = Cmax in monkey at 3 mg/kg, po; type: ADME, organism-based, Macaca mulatta; set-up: dose 3 mg/kg, route oral; details: rhesus monkey, in vivo
[14] = Half life in monkey at 3 mg/kg, po; type: ADME, organism-based, Macaca mulatta; set-up: dose 3 mg/kg, route oral; details: rhesus monkey, in vivo
[15] = Oral bioavailability in monkey at 3 mg/kg, po; type: ADME, organism-based, Macaca mulatta; details: rhesus monkey, in vivo
[16] = Plasma protein binding in rat; type: ADME, cell-free; details: read-out: PPB (converted)
[17] = Plasma protein binding in dog; type: ADME, cell-free, Canis lupus familiaris; details: read-out: PPB (converted)
[18] = Plasma protein binding in monkey; type: ADME, cell-free, Macaca mulatta; details: rhesus monkey, read-out: PPB (converted)
[19] = Cmax in Zucker fatty rat at 3 mg/kg, po after 3 hrs; type: ADME, organism-based; set-up: dose 3 mg/kg, route oral; details: in vivo
[20] = AUC in Zucker fatty rat at 3 mg/kg, po after 3 hrs; type: ADME, organism-based; set-up: time < 3 hr, dose 3 mg/kg, route oral; details: plasma
Salmonella typhimurium = experiment: Genotoxicity in Salmonella Typhimurium by Ames test; type: toxicity, organism-based; details: salmonella enterica subsp. enterica serovar typhimurium
[21] = Toxicity in monkey assessed as organ toxicity after 2 weeks repeated dosage; type: organism-based, Macaca mulatta; details: rhesus monkey, in vivo
Summary of the method: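 2-week repeated-dose toxicity study; rats n = 5 per sex, monkeys n = 1 per sex.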

IC50 (Dipeptidyl peptidase 2): > 50 µM
IC50 (Dipeptidyl peptidase 9): > 50 µM
IC50 (Prolyl endopeptidase): > 50 µM
IC50 (Prolyl endopeptidase FAP): > 50 µM
IC50 (Cytochrome P450 2A6): > 50 µM
IC50 (Cytochrome P450 3A4): > 50 µM
IC50 (Cytochrome P450 2D6): 38 µM
clearance [1]: 40 mL/min/kg
Vd [2]: 6.5 L/kg
Cmax [3]: 76 ng/mL
half-life [4]: 198 min
bioavailability [5]: 52%
half-life [6]: 186 min
Cmax [7]: 245 ng/mL
half-life [8]: 234 min
bioavailability [9]: 91%
clearance [10]: 38 mL/min/kg
Vd [11]: 10 L/kg
half-life [12]: 288 min
Cmax [13]: 77 ng/mL
half-life [14]: 900 min
bioavailability [15]: 38%
fraction unbound [16]: 0.22
fraction unbound [17]: 0.41
fraction unbound [18]: 0.31
Cmax [19]: 309 ng/mL
AUC at 3 h [20]: 2170 ng·h/mL
SMILES: Cn1c(=O)c2c(cc(N3CCC[C@@](C)(N)C3)n2Cc2cc(F)ccc2C#N)n(C)c1=O
Activity (Salmonella typhimurium): Non-toxic
NOAEL at 336 h [21]: 60 mg/kg/day
